Reference: ChEMBL document CHEMBL1641558, “A novel series of potent and selective EP(4) receptor ligands: facile modulation of agonism and antagonism” (Bioorg Med Chem Lett, 2011)
Values belong to the molecule of their own block, whether it stands above or below them. Calls of active or inactive are those of the source. The rule behind the calls is not given here.

What was measured:
[1] = Drug excretion in rat bile assessed as total radioactivity after 24 hrs; type: ADME; conditions: in vivo
[2] = species: Rattus norvegicus; assay: covalent protein labeling in rat assessed per mg of protein; type: ADME, organism-based; conditions: in vivo
[3] = test system: Hepatocyte; assay: Oxidative metabolism in human hepatocytes assessed as protein covalent binding per mg of protein after 2 hrs; type: ADME, cell-based
[4] = test system: Hepatocyte; assay: Oxidative metabolism in rat hepatocytes assessed as protein covalent binding per mg of protein after 2 hrs; type: ADME, cell-based
[5] = Clearance in rat at 20 mg/kg, po and 5 mg/kg, iv; type: ADME, organism-based; conditions: in vivo
Procedure, shortened: (§1)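 Rat pharmacokinetics with potassium salts, given 20 mg/kg orally in 0.5% methocel and 5 mg/kg intravenously in 60% PEG 200. Half-life, oral bioavailability and clearance derived from these dosings.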

[6] = species: Homo sapiens; assay: Selectivity ratio of Ki for human prostanoid DP receptor to Ki for human prostanoid EP4
[7] = Half life in rat at 20 mg/kg, po and 5 mg/kg, iv; type: ADME, organism-based; conditions: in vivo; procedure, shortened: as §1
[8] = test system: Rattus norvegicus; assay: Antiinflammatory activity in rat assessed as inhibition of complete Freund's adjuvant-induced paw swelling at 0.6 mg/kg administered daily once 9 days after adjuvant challenge measured on day 18
[9] = test system: Rattus norvegicus; assay: Analgesic activity against carrageenan-induced mechanical hyperalgesia in rat assessed as paw withdrawal latency at 10 mg/kg; type: functional
Procedure, shortened: (§2)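 Rats given carrageenan injection into the paw at t = 0 h, test article dosed at t = 2 h. At t = 3 h mechanical pressure is applied to the paw and paw withdrawal latency is recorded. Statistics by one-way ANOVA with Dunnett's test versus vehicle control.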

[10] = biological target: T1, Prostaglandin E2 receptor EP4 subtype (Homo sapiens, UniProt P35408); assay: Antagonist activity at human prostanoid EP4 receptor expressed in HEK293 cells assessed as inhibition of PGE2-induced cAMP accumulation by scintillation proximity assay; type: functional, cell-based
Procedure, shortened: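 HEK293 cells expressing EP4 receptors. Antagonism is read as inhibition of PGE2-evoked rise in intracellular cAMP, reported as IC50. Agonism is read as cAMP elevation in the same cells without PGE2, reported as EC50.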

[11] = species: Homo sapiens; assay: Selectivity ratio of Ki for human prostanoid TP receptor to Ki for human prostanoid EP4
[12] = species: Homo sapiens; assay: Selectivity ratio of Ki for human prostanoid FP receptor to Ki for human prostanoid EP4
[13] = test system: Rattus norvegicus; assay: Antiinflammatory activity in rat assessed as inhibition of complete Freund's adjuvant-induced paw swelling administered daily once 9 days after adjuvant challenge measured on day 18; type: functional, organism-based
Procedure, shortened: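 Adjuvant arthritis in rats: complete Freund's adjuvant injected into the left hind paw on day 0. Dosing once daily for 9 days, starting on day 9. Secondary paw volume measured on day 18. Percent inhibition is calculated from the difference between each treated group (n = 7/group) and vehicle control; SEM reported.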

[14] = Bioavailability in rat at 20 mg/kg, po and 5 mg/kg, iv; type: ADME, organism-based; conditions: in vivo; procedure, shortened: as §1
[15] = species: Homo sapiens; assay: Selectivity ratio of Ki for human prostanoid EP2 receptor to Ki for human prostanoid EP4
[16] = species: Homo sapiens; assay: Selectivity ratio of Ki for human prostanoid EP3 receptor to Ki for human prostanoid EP4
[17] = species: Homo sapiens; assay: Selectivity ratio of Ki for human prostanoid EP1 receptor to Ki for human prostanoid EP4
[18] = biological target: T1, Prostaglandin E2 receptor EP4 subtype; assay: Displacement of [3H]PGE2 from human prostanoid EP4 receptor expressed in HEK293-EBNA cells after 60 mins by scintillation counting; type: cell-based
[19] = Metabolic stability in rat hepatocytes assessed as parent compound remaining after 2 hrs; type: ADME, cell-based, Hepatocyte; conditions: read-out: Stability
Procedure, shortened: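 Incubation with rat hepatocytes for 2 h. The mixture is analysed by LC/MS for percent parent remaining and metabolite identity.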

[20] = species: Homo sapiens; assay: Selectivity ratio of Ki for human prostanoid IP receptor to Ki for human prostanoid EP4
[21] = species: Rattus norvegicus; assay: Analgesic activity against carrageenan-induced mechanical hyperalgesia in rat assessed as paw withdrawal latency; type: functional, organism-based; procedure, shortened: as §2

T1 sequence (P35408 whole entry): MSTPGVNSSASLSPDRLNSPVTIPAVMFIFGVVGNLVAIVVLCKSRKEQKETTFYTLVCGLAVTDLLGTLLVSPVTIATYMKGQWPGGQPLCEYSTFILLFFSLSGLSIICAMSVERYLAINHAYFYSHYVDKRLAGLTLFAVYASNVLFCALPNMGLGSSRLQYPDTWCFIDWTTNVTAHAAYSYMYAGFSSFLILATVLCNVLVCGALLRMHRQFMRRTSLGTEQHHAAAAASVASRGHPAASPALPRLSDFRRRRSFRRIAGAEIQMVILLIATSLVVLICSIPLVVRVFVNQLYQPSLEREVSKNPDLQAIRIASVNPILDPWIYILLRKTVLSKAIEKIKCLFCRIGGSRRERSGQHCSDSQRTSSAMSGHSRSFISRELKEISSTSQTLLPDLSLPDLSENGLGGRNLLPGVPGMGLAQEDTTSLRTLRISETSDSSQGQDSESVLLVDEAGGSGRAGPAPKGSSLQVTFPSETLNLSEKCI

Activity [1]: 86%
Activity [2]: 5 pmol
Activity [3]: 28 pmolequiv/mg
Activity [4]: 56 pmolequiv/mg
Structure (SMILES): [3H]c1cc2c(c(C(=O)N[C@@H](C)c3ccc(C(=O)O)cc3)c1)N(Cc1ccc(C(F)(F)F)cc1)CC2

clearance [5]: 11 mL/min/kg
Ratio Ki [6]: > 1000
half-life [7]: 4.1 h
IC50 [10]: 2.1 nM
Ratio Ki [11]: > 1000
Ratio Ki [12]: > 1000
bioavailability [14]: 48%
Ratio Ki [15]: > 1000
Ratio Ki [16]: > 1000
Ratio Ki [17]: > 1000
Ki [18]: 0.37 nM
remaining at 2 h [19]: 36%
Ratio Ki [20]: > 1000
Structure (SMILES): C[C@H](NC(=O)c1cccc2c1N(Cc1ccc(C(F)(F)F)cc1)CC2)c1ccc(C(=O)O)cc1
inhibition [8]: Active
Activity [9]: 64%
inhibition [13]: Dose-dependent effect
Activity [21]: Dose-dependent effect
